Assay results gathered from unrelated publications.
Each line is one published result; the experiments were not run side by side.
Observed: cell growth or viability

| SMILES | cell line | method | time | endpoint | result |
| --- | --- | --- | --- | --- | --- |
| CO[C@]12C[C@@H](COC(=O)c3cncc(Br)c3)CN(C)[C@@H]1Cc1cn(C)c3cccc2c13 | SUNE1 | MTT | 48 h | IC50 | 12200 nM |
| CC1(C)CCC(CN2CCN(c3ccc(C(=O)NS(=O)(=O)c4ccc(NCC5CCOCC5)c([N+](=O)[O-])c4)c(Oc4cnc5[nH]ccc5c4)c3)CC2)=C(c2ccc(Cl)cc2)C1 | OCI-Ly10 | ATP luminescence | 48 h | IC50 | 19 nM |
| C=CC(=O)NC1CCN(c2ncc3ncnc(Nc4ccc(Oc5ccc6c(c5)ncn6C)c(C)c4)c3n2)CC1 | Daoy |  |  | EC50 | 74.4 nM |
| COc1cc2nc(N3CCN(C(=O)c4ccco4)CC3)nc(N)c2cc1OC | SUNE1 | MTT | 48 h | IC50 | 27400 nM |
| O=C(NO)c1ccc(CNc2nc3cccc(-c4ccc5c(c4)OCO5)n3n2)cc1 | KM12 | SRB |  | GI50 | 560 nM |
| CC(C)c1ccccc1[C@@H]1CCCN1C1CC2(CCN(c3ccc(C(=O)NS(=O)(=O)c4ccc(NC[C@H]5CC[C@](C)(O)CC5)c([N+](=O)[O-])c4)c(Oc4cnc5[nH]ccc5c4)c3)CC2)C1 | OCI-Ly10 | ATP luminescence | 48 h | IC50 | 2.6 nM |
| O=C(Nc1cnn2ccc(N3CCC[C@@H]3c3cc(F)ccc3F)nc12)N1CC[C@H](O)C1 | KM12 | ATP luminescence | 72 h | IC50 | 10 nM |
| Cc1c(C(=O)O)ccc2c3n(nc12)[C@@H]1[C@H](C3)N(CC2CC2)[C@@]2(C(=O)Nc3cc(Cl)ccc32)[C@H]1c1cccc(Cl)c1F | UACC-812 | resazurin |  | GI50 | 27 nM |
